Data taken from ChEMBL document CHEMBL1781977, “Design and synthesis of 3,5-diarylisoxazole derivatives as novel class of anti-hyperglycemic and lipid lowering agents” (Bioorg Med Chem, 2009).
pIC50: −log10 of the molar value. Active and inactive are the calls of the source. The rule behind the calls is not given here.

Assays:
Mus musculus [1] = experiment: Antidyslipidemic activity in C57BL/Ks db/db mouse assessed as reduction in plasma triglyceride level at 100 mg/kg, po; type: functional
How it was run: (§1)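 db/db mice (C57BL/KsBom, 12–18 weeks, 5 male and 5 female) dosed orally at 100 mg/kg in 1.0% gum acacia. Blood collected on day 8 for serum lipids. Mean ± SD, n = 5, against vehicle-treated db/db controls; Dunnett's test.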

Rattus norvegicus [2] = experiment: Antihyperglycemic activity against sucrose challenged streptozotocin-induced diabetic Sprague-Dawley albino rat assessed as reduction in blood glucose level at 100 mg/kg, po administered 30 mins before sucrose challenge; type: functional
How it was run: (§2)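 Male Sprague Dawley rats, 160 ± 20 g, fasted overnight, given streptozotocin 60 mg/kg ip in 100 mM citrate pH 4.5. Rats with glucose 144–270 mg/dl at 48 h count as diabetic, 5–6 per group. Dosed 100 mg/kg orally in 1.0% gum acacia. Sucrose 2.5 g/kg given 30 min later. Glucose read at 30–300 min and 24 h. Non-responders excluded.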

Rattus norvegicus [3] = experiment: Antihyperglycemic activity against sucrose challenged streptozotocin-induced diabetic Sprague-Dawley albino rat assessed as reduction in blood glucose level at 25 mg/kg, po administered 30 mins before sucrose challenge; type: functional
How it was run: (§3)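 Streptozotocin-diabetic Sprague Dawley rats: streptozotocin 60 mg/kg ip in citrate pH 4.5; rats at 144–270 mg/dl after 48 h used. Oral doses of 7.5–100 mg/kg in 1.0% gum acacia, then sucrose 2.5 g/kg. Glucose measured at 30, 60, 90, 120, 180, 240, 300 and 1440 min. ED50 taken from dose response. Mean ± SD, n = 5; Dunnett's test.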

Mus musculus [4] = experiment: Antidyslipidemic activity in C57BL/Ks db/db mouse assessed as plasma HDL-cholesterol level at 100 mg/kg, po; type: functional; how it was run: as §1
Mus musculus [5] = species on record: Mus musculus; experiment: Antihyperglycemic activity in C57BL/Ks db/db mouse assessed as reduction in blood glucose level measured after 3 days relative to control; type: functional
Mus musculus [6] = experiment: Antihyperglycemic activity in C57BL/Ks db/db mouse assessed as reduction in blood glucose level at 100 mg/kg, po measured 6 days post dose by postprandial glucose tolerance test; type: functional; conditions: 144 h
How it was run: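 C57BL/KsBom-db mice, 12–18 weeks, 40–50 g, 5 male and 5 female, at 23 °C with 12/12 h light cycle. Treated orally at 100 mg/kg, vehicle 1.0% gum acacia. Day 6 postprandial test: glucose at −0.5 h and 0 h, then at 1, 2, 3, 4 and 6 h after dosing.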

Rattus norvegicus [7] = experiment: Antihyperglycemic activity against sucrose challenged streptozotocin-induced diabetic Sprague-Dawley albino rat assessed as reduction in blood glucose level at 15 mg/kg, po administered 30 mins before sucrose challenge; type: functional; how it was run: as §3
Mus musculus [8] = experiment: Antihyperglycemic activity in C57BL/Ks db/db mouse assessed as reduction in blood glucose level at 100 mg/kg, po measured 10 days post dose by postprandial glucose tolerance test; type: functional; conditions: 240 h, in the assay text read “oral glucose tolerance test” for “postprandial glucose tolerance test”
How it was run: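 db/db mice (C57BL/KsBom, 12–18 weeks, 40–50 g) given 100 mg/kg orally, vehicle 1.0% gum acacia. Day 10 OGTT after overnight fast: glucose at −30 min and drug given, then glucose at 0 min. Glucose 3 g/kg given, with readings at 30, 60, 90 and 120 min.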

[9] = molecular target: T1, Tyrosine-protein phosphatase non-receptor type 1 (Homo sapiens) (UniProt P18031); experiment: Inhibition of protein tyrosine phosphatase-1B at 10 uM incubated for 10 mins using pNPP substrate by modified Goldstein method
T1 sequence (whole entry): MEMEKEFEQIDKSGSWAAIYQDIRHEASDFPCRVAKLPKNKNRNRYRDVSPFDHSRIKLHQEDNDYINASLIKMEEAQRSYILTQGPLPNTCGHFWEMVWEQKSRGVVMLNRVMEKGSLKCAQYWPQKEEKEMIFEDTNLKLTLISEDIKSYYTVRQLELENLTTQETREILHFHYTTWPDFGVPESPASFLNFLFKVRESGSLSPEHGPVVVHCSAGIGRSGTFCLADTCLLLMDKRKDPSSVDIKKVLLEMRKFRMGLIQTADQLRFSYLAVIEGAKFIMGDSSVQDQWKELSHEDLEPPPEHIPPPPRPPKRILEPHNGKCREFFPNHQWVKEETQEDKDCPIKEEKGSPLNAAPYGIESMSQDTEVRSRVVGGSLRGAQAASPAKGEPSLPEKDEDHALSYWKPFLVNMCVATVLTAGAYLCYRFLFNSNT
How it was run: (§4)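 PTP-1B: compound preincubated 10 min with enzyme, with or without 0.01% Triton X-100. Then 10 mM pNPP in 50 mM HEPES pH 7.0 with 1 mM DTT and 2 mM EDTA, 30 min at 37 °C. Stopped with 0.1 N NaOH; absorbance read at 410 nm. p-Nitrophenolate calculated using ε 1.78 × 10⁴ M⁻¹cm⁻¹. Sodium orthovanadate used as reference.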

[10] = molecular target: Dipeptidyl peptidase 4 (Homo sapiens) (UniProt P27487); experiment: Inhibition of DPP4 assessed as rate of substrate cleavage using Gly-Pro-AMC substrate by spectrofluorometry
Chain of Dipeptidyl peptidase 4 (Homo sapiens) (P27487 whole entry, looked up): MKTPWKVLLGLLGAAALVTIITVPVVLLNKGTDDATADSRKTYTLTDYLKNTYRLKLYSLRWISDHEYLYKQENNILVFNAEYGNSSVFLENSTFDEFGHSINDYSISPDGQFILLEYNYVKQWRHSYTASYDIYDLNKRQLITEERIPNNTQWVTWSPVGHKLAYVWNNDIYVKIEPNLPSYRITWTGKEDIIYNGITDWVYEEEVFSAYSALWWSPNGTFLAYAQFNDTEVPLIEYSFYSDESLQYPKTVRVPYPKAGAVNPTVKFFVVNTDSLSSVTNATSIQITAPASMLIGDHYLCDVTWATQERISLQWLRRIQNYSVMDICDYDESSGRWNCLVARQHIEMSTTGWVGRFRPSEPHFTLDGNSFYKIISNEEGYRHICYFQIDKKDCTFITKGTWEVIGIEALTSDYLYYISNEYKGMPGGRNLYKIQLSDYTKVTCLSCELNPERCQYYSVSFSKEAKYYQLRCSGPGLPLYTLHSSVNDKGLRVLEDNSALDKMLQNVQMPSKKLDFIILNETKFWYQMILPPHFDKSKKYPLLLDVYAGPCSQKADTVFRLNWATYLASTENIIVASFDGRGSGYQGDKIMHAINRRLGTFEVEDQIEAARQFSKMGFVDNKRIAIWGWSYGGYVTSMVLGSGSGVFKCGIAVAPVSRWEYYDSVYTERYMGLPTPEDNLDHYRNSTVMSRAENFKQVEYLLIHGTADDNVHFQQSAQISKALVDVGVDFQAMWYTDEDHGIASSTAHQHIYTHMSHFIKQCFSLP
How it was run: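 DPP-IV activity read by fluorescence at 37 °C, excitation 355 nm and emission 460 nm. Initial rate calculated over the first 15 min as increase in fluorescence intensity.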

Rattus norvegicus [11] = experiment: Antihyperglycemic activity against sucrose challenged streptozotocin-induced diabetic Sprague-Dawley albino rat assessed as reduction in blood glucose level at 100 mg/kg, po administered 30 mins before sucrose challenge measured after 5 hrs; type: functional; how it was run: as §2
Rattus norvegicus [12] = experiment: Antihyperglycemic activity against sucrose challenged streptozotocin-induced diabetic Sprague-Dawley albino rat assessed as reduction in blood glucose level at 7.5 mg/kg, po administered 30 mins before sucrose challenge; type: functional; how it was run: as §3
Rattus norvegicus [13] = experiment: Antihyperglycemic activity in Charles Foster/Wistar albino rat assessed as reduction in blood glucose level at 100 mg/kg, po administered 30 mins before sucrose challenge; type: functional
How it was run: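 Male Charles Foster/Wistar rats, 160 ± 20 g, fasted 16 h; animals with glucose 60–80 mg/dl used, 5–6 per group. Given 100 mg/kg orally as suspension in 1.0% gum acacia (controls vehicle alone). Sucrose 10.0 g/kg orally 30 min later. Glucometer readings at 30, 60, 90, 120 min. Percent activity derived from AUC of treated versus control groups.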

[14] = molecular target: T2, Tyrosine-protein phosphatase non-receptor type 1 (Homo sapiens, UniProt P18031); experiment: Inhibition of protein tyrosine phosphatase-1B at 10 uM incubated for 10 mins using pNPP substrate in presence of 0.01% Triton X-100 by modified Goldstein method; how it was run: as §4
T2 sequence (P18031 whole entry): T1 sequence (whole entry)

Rattus norvegicus [15] = experiment: Antihyperglycemic activity against sucrose challenged streptozotocin-induced diabetic Sprague-Dawley albino rat assessed as reduction in blood glucose level administered orally 30 mins before sucrose challenge; type: functional; conditions: po; how it was run: as §3
Rattus norvegicus [16] = experiment: Antihyperglycemic activity against sucrose challenged streptozotocin-induced diabetic Sprague-Dawley albino rat assessed as reduction in blood glucose level at 100 mg/kg, po administered 30 mins before sucrose challenge measured after 24 hrs; type: functional; how it was run: as §2
Rattus norvegicus [17] = experiment: Antihyperglycemic activity against sucrose challenged streptozotocin-induced diabetic Sprague-Dawley albino rat assessed as reduction in blood glucose level at 50 mg/kg, po administered 30 mins before sucrose challenge; type: functional; how it was run: as §3
[18] = molecular target: T3, Peroxisome proliferator-activated receptor gamma (Homo sapiens) (UniProt P37231); experiment: Activation of PPARgamma by receptor transactivation assay
T3 sequence (whole entry): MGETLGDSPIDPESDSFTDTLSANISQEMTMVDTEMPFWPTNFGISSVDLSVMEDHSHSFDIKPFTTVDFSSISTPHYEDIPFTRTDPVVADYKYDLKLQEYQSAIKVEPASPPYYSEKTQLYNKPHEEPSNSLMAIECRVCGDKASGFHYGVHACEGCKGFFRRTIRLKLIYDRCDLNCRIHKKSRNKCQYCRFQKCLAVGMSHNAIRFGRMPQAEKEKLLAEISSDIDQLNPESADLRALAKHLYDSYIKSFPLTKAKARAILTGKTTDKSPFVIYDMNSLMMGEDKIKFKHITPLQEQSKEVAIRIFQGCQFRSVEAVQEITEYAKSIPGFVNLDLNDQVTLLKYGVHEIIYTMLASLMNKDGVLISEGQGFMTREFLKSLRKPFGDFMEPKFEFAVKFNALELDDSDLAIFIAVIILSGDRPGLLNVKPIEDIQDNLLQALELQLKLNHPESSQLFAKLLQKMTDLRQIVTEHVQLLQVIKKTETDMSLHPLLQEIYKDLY

[19] = molecular target: T2, Tyrosine-protein phosphatase non-receptor type 1; experiment: Inhibition of protein tyrosine phosphatase-1B at 10 uM incubated for 10 mins using pNPP substrate in absence of Triton X-100 by modified Goldstein method; how it was run: as §4
Mus musculus [20] = experiment: Antidyslipidemic activity in C57BL/Ks db/db mouse assessed as reduction in plasma cholesterol level at 100 mg/kg, po; type: functional; how it was run: as §1

inhibition [9] [%] | inhibition [10] | pIC50 [14] | Activity [18] | pIC50 [19] | Compound | inhibition in vivo at 100 mg/kg (Mus musculus [1]) [%] | inhibition in vivo at 100 mg/kg (Rattus norvegicus [2]) [%] | inhibition in vivo at 25 mg/kg (Rattus norvegicus [3]) [%] | Activity (Mus musculus [4]) [%] | inhibition (INH) (Mus musculus [5]) [%] | inhibition in vivo at 100 mg/kg (Mus musculus [6]) [%] | inhibition in vivo at 15 mg/kg (Rattus norvegicus [7]) [%] | inhibition in vivo at 100 mg/kg (Mus musculus [8]) [%] | inhibition in vivo at 100 mg/kg (Rattus norvegicus [11]) [%] | inhibition in vivo at 7.5 mg/kg (Rattus norvegicus [12]) [%] | inhibition in vivo at 100 mg/kg (Rattus norvegicus [13]) [%] | ED50 (Rattus norvegicus [15]) [mg/kg] | inhibition in vivo at 100 mg/kg (Rattus norvegicus [16]) [%] | inhibition in vivo at 50 mg/kg (Rattus norvegicus [17]) [%] | inhibition in vivo at 100 mg/kg (Mus musculus [20]) [%]
76.3 | inactive | 5.05 | inactive | 5.06 | COc1ccc(-c2cc(-c3ccccc3)no2)c(OCCN2CCCCC2)c1 | -7.5 | 20.7 | 14 | 1.3 | 18.5 | 17.4 | 12.6 | 16.1 | 17.6 | 9.8 | 27.6 | 64.5 | 18.7 | 16.7 | -12.2
94.7 | inactive | 5.54 | – | 5.53 | CCN(CC)CCOc1cc(OC)ccc1-c1cc(-c2ccccc2)no1 | -12 | 25.4 | 19.5 | 3.9 | 21 | 22.6 | 15.5 | 21.5 | 26.9 | 10.3 | 29.9 | 45.3 | 25.7 | 21.7 | -14.5
